# Measurements of several laboratories.
# Compare with care: the assays were run in different laboratories.
Structure (SMILES),assay,test system,conditions,quantity,result
CC(C)NCC(O)COc1cccc2ccccc12 (stereo not shown),,Caco-2,"10 µM, 2 h, pH 7.4",efflux ratio,0.7
CC(=O)c1c(C)c2cnc(Nc3ccc(C4CCN(CCS(C)(=O)=O)CC4)cn3)nc2n(C2CCCC2)c1=O,,Caco-2,10 µM,efflux ratio,0.96
C[C@H]1O[C@@H](O[C@H]2[C@@H](O)C[C@H](O[C@H]3[C@@H](O)C[C@H](O[C@H]4CC[C@@]5(C)[C@H](CC[C@@H]6[C@@H]5C[C@@H](O)[C@]5(C)[C@@H](C7=CC(=O)OC7)CC[C@]65O)C4)O[C@@H]3C)O[C@@H]2C)C[C@H](O)[C@@H]1O,,Caco-2,"10 µM, 2 h, pH 7.4",efflux ratio,8.9
COc1cc(C(=O)c2nc(-c3cccc4[nH]ccc34)c[nH]2)cc(OC)c1OC,,"male CD-1 mouse, plasma","intraperitoneal, 15 mg/kg",Tmax,8.4 min
Cc1[nH]c(C)c(S(=O)(=O)Nc2ccc(S(F)(F)(F)(F)F)cc2)c1C(=O)N1CCC(F)(F)C1,,"mouse, brain","intraperitoneal, 40 mg/kg",Tmax,120 min
O=c1c2cc(Cl)c(CO)cc2[nH]c(=S)n1Cc1cncnc1,,Caco-2,"10 µM, 90 min, pH 7.4",efflux ratio,~2
CCOC(=O)c1c(NC(=O)CNC(C)C)sc2c1CCCCC2,,"male mouse, brain","intraperitoneal, 100 mg/kg, single dose",Tmax,30 min
N=C(N)NCCC[C@H](NC(=O)[C@H](Cc1ccccc1)NC(=O)[C@H](CCC(N)=O)NC(=O)OCc1ccccc1)C(=O)c1nccs1,,"female C57BL/6 mouse, plasma","intravenous, 5 mg/kg",Tmax,5 min
O=c1c2cc(Cl)c(CO)cc2[nH]c(=S)n1Cc1cccnc1,,Caco-2,"10 µM, 90 min, pH 7.4",efflux ratio,~2
CC(C)CC(=O)OC[C@H]1O[C@@](C#N)(c2ccc3c(N)ncnn23)[C@H](O)[C@@H]1O,general toxicity,beagle dog,"oral, multiple doses",NOAEL,100 mg/kg/day
